Source: PubChem BioAssay (several laboratories)
TbMetRS inhib: blocks T. brucei methionyl-tRNA synthetase activity; purified T. brucei MetRS, ATP depletion, Kinase-Glo luminescence; hit rate 0.4% among 360,000; AID 624268; inhibition, % at 11.9 µM;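 active = inhibition above a per-plate cutoff of the control wells' mean inhibition plus 3 SD, cut at about 5.5% in these data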;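 note: 0% = DMSO wells median and 100% = median of wells with control inhibitor compound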
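Measured by: Kinase-Glo luciferase luminescence reporting remaining unconsumed ATP. Material: purified T. brucei MetRS enzyme. Doses: 11.9 µM compound single dose, 0.9% DMSO. Medium: HEPES buffer containing pyrophosphatase, BSA, spermine, DTT. Times: 15 min preincubation, 2 h reaction, all 25 °C. Reagent: methionine, ATP and bulk E. coli tRNA.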
Rin1 Abl inh: inhibitors of human Rin1-Abl protein interaction. P00519+Q13671. TR-FRET Rin1/Abl binding, biochemical. inhibition, % at 7.35 µM. hit rate 0.4% among 360,000; in the data active = inhibition above about 5%, passing the limit was not always enough
SKN-1 block: C. elegans SKN-1 inhibition. C. elegans VP596 Pgst-4::GFP/RFP ratio, acrylamide-induced, 24 h. inhibition, % at 21.8 µM. hit rate 0.49% among 360,000. AID 624304;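 active = interference check ratio from 0.5 to 1.5 plus GFP to RFP signal ratio inhibition reaching or exceeding a fixed threshold, cut at about 30% in these data, passing the limit was not always enough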
MT1-MMP act inh: blocks activation of human MT1-MMP; hit rate 0.061% among 360,000; P50281; GFP/RFP ratio change, % at 20 µM; HT1080 RFP-PRO-GFP cells, GFP/RFP ratio fluorescence, overnight; percent of plate control window, DMSO zero;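 active = GFP/RFP ratio change of at least 30% with cell ATP level not reduced by more than half and red fluorescence within 50% of control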
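Assay system – RFP-PRO-GFP reporter HT1080 cells · Compound dosing – single dose of 20 µM compound, 1% DMSO final · Incubation – overnight compound exposure at 37 °C · Measure – GFP/RFP fluorescence ratio · Benchmarks – DMSO wells and RFP-L50D-GFP cells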
Arr AP2 block: blocks beta-arrestin peptide binding to AP2 adaptin; FITC-arrestin peptide / GST-AP2 beads, flow cytometry; AP2 beta2 appendage carries R879A mutation; hit rate 0.31% among 340,000; AID 504490; inhibition, % at 10 µM;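 active = inhibition above a set limit, near 3 SD of compounds lacking own fluorescence, cut at about 54% in these data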;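 note: plate controls were DMSO wells for no effect and 5 µM unlabelled arrestin peptide for full effect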
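System: GST-AP2 R879A glutathione beads. Medium: PBS with 0.05% Tween 20 and 0.1% BSA. Also added: FITC-arrestin peptide, 50 nM. Incubation: 12 min plus 1 h, RT. Measured by: high-throughput flow cytometry of beads, ex 488, em 535 nm. Evaluation: percent drop in bead-associated FITC signal.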
Arr AP2 CP1: inhibitors of human beta-arrestin and AP2 interaction. shares compounds with Arr AP2 block. inhibition, % at 10 µM. GST-AP2 beads, FITC arrestin peptide binding, flow cytometry; GST-fused beta2-adaptin appendage, R879A mutant. hit rate 2% among 1,300;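 active = inhibition above a set limit, roughly 3 SD of non-fluorescent compound noise, cut at about 38% in these data; inactive = inhibition at or below that limit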;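 note: loss of bead fluorescence from 50 nM FITC arrestin peptide bound to appendage; 0% = negative control wells and 100% = excess unlabelled arrestin peptide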
GST GSH counter: disrupts GST binding to glutathione beads, arrestin-AP2 artifact | inhibition, % at 10 µM | hit rate 2% among 1,300 | AID 588338 | GST-fluorescein binding to GSH beads, fluorescence, counter-screen | shares compounds with Arr AP2 block;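 active = inhibition above 50%, about 3 SD of the inhibition seen with non-fluorescent compounds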;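 note: fluorescein maleimide labelled GST captured on 4 micron glutathione beads; higher means more loss of bead fluorescence from quenching or blocked binding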
* hit, by the source's call; / = not tested or not shown. An excerpt weighted towards active compounds, which were near 1.6% of everything screened.

SMILES	TbMetRS inhib	Rin1 Abl inh	SKN-1 block	MT1-MMP act inh	Arr AP2 block	Arr AP2 CP1	GST GSH counter
CCn1cc(/C=C(\NC(=O)c2ccccc2OC)C(=O)NCCN2CCOCC2)c2ccccc21	-0.3	-2.9	-0.7	3.5	/	/	/
Cc1cccc2cc(CN(CCN3CCCC3)C(=O)NC3CCCCC3)c(=O)[nH]c12	-2.2	0.1	-5.1	-1.3	12.8	1.2	-8.6
COc1ccc(Cl)cc1NS(=O)(=O)c1cccc(C(=O)NCC2(N(C)C)CCCCC2)c1	-0.3	3.7	8.1	-0.8	39.4	4.2	-2.2
Cc1ccc(CSCc2nc3ccccc3[nH]2)cc1	-0.2	0.6	-2.2	2.7	23.2	/	/
CCC(C)N(C(=O)Cn1c(=O)cnc2ccccc21)C1CCS(=O)(=O)C1 (stereo not given)	0.3	0.0	-7.6	3.9	-5.4	/	/
NC(N)=NN=Cc1ccnc2ccccc12	-1.1	-4.5	4.8	1.4	/	/	/
Cc1cc(OCc2nc3ccccc3s2)ccc1N	-0.2	-1.7	11.9	-2.2	35.7	/	/
CC1CCC(C(C)C)C(OC(=O)COC(=O)c2ccc(N)cc2)C1 (stereo not given)	-0.7	1.6	11.3	1.9	3.3	/	/
CN(C)CCCN(C(=O)c1ccc(S(=O)(=O)N(C)C2CCCCC2)cc1)c1nc2ccc(F)cc2s1	-0.3	1.3	-6.8	3.0	29.2	/	/
Brc1cccc(OCCSc2ncccn2)c1	-0.6	0.8	50.0*	-2.8	1.1	/	/
COc1ccccc1N(C)S(=O)(=O)c1ccc(Cl)c(C(=O)NCC2(N(C)C)CCCCC2)c1	-0.5	3.7	-13.9	4.1	-1.9	6.1	1.8
Cc1cccc2cc(CN(CCN3CCOCC3)C(=O)Nc3ccccc3F)c(=O)[nH]c12	-0.9	2.1	7.6	-0.5	-7.7	/	/
COc1ccccc1-c1ccc([C@@H]2C[C@H]3[C@H](CON3C)CN2C(=O)c2ccc(-c3ccccc3)cc2)cc1	-1.9	1.9	8.6	-2.6	/	/	/
CCOC(=O)c1c(C(=O)OCC)c(C)n(N2C(=O)CSC2=S)c1C	-0.4	4.0	-9.6	-3.9	60.1*	-12.2	-0.7
Cc1ccc(S(=O)(=O)N2CCCCC2)cc1NC(=O)COC(=O)c1ccc(=O)[nH]c1	0.2	-1.0	21.2	-1.1	-3.7	/	/
CC(=O)Nc1cccc(-c2ccnc3c2CC(C)(C(=O)NCc2cccc(Cl)c2)O3)c1 (stereo not given)	-0.2	-0.4	9.4	2.4	/	/	/
Nc1ccc(C#Cc2ccccc2)cc1	-0.1	-3.5	2.5	-6.5	15.4	/	/
O=C1c2ccccc2C(c2nnnn2-c2ccc3c(c2)OCCO3)N1CCc1ccccc1F (stereo not given)	-0.9	/	7.0	-0.5	/	/	/
COc1cc(OC)c(NC(=O)c2cc3ccccc3cc2O)cc1Cl	0.0	4.6	15.3	-1.7	27.1	/	/
CCCCn1c(NCc2ccccc2O)nc2ccccc21	3.1	-5.0	-4.4	2.6	-4.5	/	/
CC(Oc1ccc(Br)cc1)C(=O)N1CCN(c2ccccn2)CC1 (stereo not given)	0.1	-2.7	13.3	2.4	6.3	/	/
CC(=O)Nc1ccc(C(=O)COC(=O)c2cc(C)oc2C)c(F)c1	-0.4	1.5	-8.2	9.4	72.4*	-0.3	-1.6
COc1ccccc1S(=O)(=O)N(C)C[C@@H]1OCc2cnnn2CCCC(=O)N([C@@H](C)CO)C[C@@H]1C	-0.8	0.2	-2.7	-4.5	/	/	/
CCCSc1ccc2nc(-c3ccccc3)cn2c1	-1.2	-3.1	50.0*	1.3	-6.0	/	/
COc1cc(/C=C/C(=O)OCC(=O)Nc2oc(C)c3c(C)n[nH]c(=O)c23)ccc1OC(F)F	-0.5	-3.1	9.3	1.9	-4.9	/	/
SMILES	TbMetRS inhib	Rin1 Abl inh	SKN-1 block	MT1-MMP act inh	Arr AP2 block	Arr AP2 CP1	GST GSH counter
CCCCCOc1ccc(NC(=O)C2OC3OC(C)(C)OC3C3OC(C)(C)OC23)cc1 (stereo not given)	-0.6	-0.9	9.2	-1.4	107.1*	-0.3	10.1
CCOc1cc(NC(=S)NCCCN2CCOCC2)c(OCC)cc1NC(=O)c1ccc(C)cc1	-0.4	0.9	-12.8	2.3	57.7*	-1.7	-7.3
O=C(c1ccc(Cl)c(Cl)c1)N1CCOCC1	-0.5	0.7	-9.0	-0.5	2.1	/	/
O=C(O)c1cc2nc(-c3ccccc3)cc(C(F)(F)F)n2n1	-1.1	1.1	-26.6	3.2	7.4	/	/
CCCNC(=O)C1(C)CCCN(Cc2ccccc2N(C)C)C1 (stereo not given)	-0.1	-3.4	0.8	-3.6	/	/	/
Cc1cc(NC(=O)c2c(F)cccc2Cl)n(-c2nc3ccccc3[nH]2)n1	-0.4	0.9	-0.3	-6.8	99.0*	5.5	-6.5
COc1ccc(CN2C[C@@H](CO)O[C@@H](n3cnc4c(N(C)C)ncnc43)C2)cc1	-0.3	1.0	-8.8	-3.9	/	/	/
CC(c1nc2ccccc2[nH]1)n1c(=O)c(-c2ccco2)nc2ccccc21 (stereo not given)	-0.5	/	5.3	-9.3	/	/	/
CCCCC(=O)Nc1nc2c(OC)cc([N+](=O)[O-])cc2s1	-1.0	-1.0	7.1	-0.6	54.9*	-11.6	-10.2
COc1cc(C2Nc3cccc4cccc(c34)N2)cc(OC)c1O	0.0	4.8	4.5	18.8	55.8*	16.7	9.2
CCCCCCNC(=O)O[C@H]1Cn2c(=O)ccc(=O)n2[C@@H]2CN(S(=O)(=O)c3ccc(C)cc3)C[C@]12O	-1.0	-3.1	14.2	-10.5	/	/	/
CC(C1SC(=S)NC1=O)C1SC(=S)NC1=O (stereo not given)	-0.2	-4.7	14.9	-65.3	/	/	/
CN(C)CCNC(=O)CN1C(=O)CSc2ccc(S(=O)(=O)N3CCCCC3)cc21	-0.2	2.5	-6.6	-3.3	-5.8	/	/
O=C(O)C1OC(C(=O)O)C(C(=O)O)C1C(=O)O (stereo not given)	-0.2	4.7	-3.2	-1.3	57.7*	-3.0	-2.9
Cc1cccn2cc(-c3ccc(NC(=O)Cc4ccccc4)cc3)nc12	-0.1	-2.9	-3.1	1.2	95.9*	-1.3	-1.4
Cc1ccc2c(c1C)NC(C(=O)O)C1CC=CC21 (stereo not given)	-0.6	6.6	12.6	-2.4	25.6	/	/
